pIC50: −log10 of the molar value. Calls of active or inactive are those of the source. No cut-off for these calls is given here.
What was measured:
[1] = tested on: MCF7; assay: Increase in endogenous total ceramide level in human MCF7 cells at 10 uM after 2 hrs by LC/MS analysis relative to control; type: functional
How it was run: (§1)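 MCF7 cells treated with 10μM compound for 2 h. Endogenous ceramide species and sphingosine were measured in a Bligh & Dyer lipid extract and normalized to phospholipid phosphate (pmol/nmol Pi). Results are given as % of control, each dose in duplicate.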

[2] = tested on: MCF7; assay: Decrease in endogenous sphingosine level in human MCF7 cells at 10 uM after 2 hrs by LC/MS analysis relative to control; type: functional; parameters: scale not given: the % may be the effect or the level left; how it was run: as §1
[3] = tested on: MCF7; assay: Cytotoxicity against human MCF7 cells after 48 hrs by MTT assay; type: functional, cell-based; conditions: for pIC50: MCF7, 48 h
How it was run: (§2)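 MCF7 cells (RPMI 1640, 10% FBS) seeded at 5 × 10^3 per well and left overnight to attach. Compounds in DMSO (<0.1%) added at 0.78–100 μM for 48 h (or 72 h), then MTT read-out. Viability is Ad/Ac × 100 against untreated controls, with 5 replicates per dose and two independent experiments. IC50 is the concentration giving 50% growth inhibition.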

[4] = tested on: MCF7; assay: Increase in endogenous C14-ceramide level in human MCF7 cells at 10 uM after 2 hrs by LC/MS analysis relative to control; type: functional; how it was run: as §1
[5] = tested on: MCF7; assay: Increase in endogenous C16-ceramide level in human MCF7 cells at 10 uM after 2 hrs by LC/MS analysis relative to control; type: functional; how it was run: as §1
[6] = target: T1, Acid ceramidase (Homo sapiens) (UniProt Q13510); assay: Inhibition of acid ceramidase in human MCF7 cell lysate at 50 uM by scintillation counting; type: cell-free
T1 sequence (whole entry): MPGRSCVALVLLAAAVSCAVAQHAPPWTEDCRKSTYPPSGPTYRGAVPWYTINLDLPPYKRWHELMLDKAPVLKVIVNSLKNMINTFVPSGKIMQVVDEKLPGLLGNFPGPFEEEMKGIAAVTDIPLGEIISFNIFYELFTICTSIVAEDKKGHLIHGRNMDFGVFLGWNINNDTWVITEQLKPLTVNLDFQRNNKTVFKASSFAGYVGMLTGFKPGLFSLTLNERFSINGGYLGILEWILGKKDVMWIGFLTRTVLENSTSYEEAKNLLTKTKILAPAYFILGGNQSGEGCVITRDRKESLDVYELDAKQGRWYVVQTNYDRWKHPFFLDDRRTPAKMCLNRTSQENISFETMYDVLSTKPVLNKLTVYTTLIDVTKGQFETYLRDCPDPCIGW
How it was run: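 MCF7 lysate prepared in pH 4.5 acetate buffer (5mM MgCl2, 1mM EDTA, 0.5% Triton X-100) served as the enzyme source. Substrate was [3H]C16-ceramide in Triton/cholate, dried down with compound from ethanol stock. The reaction was run at final pH about 4.2 and 37°C for 1 h, then stopped with Dole's reagent. Released [3H]palmitic acid was counted by scintillation. Duplicates, reported as % control.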

[7] = tested on: MCF7; assay: Induction of lysosomal destabilization in human MCF7 cells assessed as reduction in stability at 10 uM after 1 to 5 hrs by FACS; type: functional; parameters: scale not given: the % may be the effect or the level left
How it was run: (§3)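 MCF7 cells seeded at 5 × 10^5 per well overnight, then moved to fresh 2% FBS medium with compound in DMSO or DMSO alone at 37°C for 1 and 5 h. 200nM LysoTracker Red was added for 30 min, and cells were trypsinized, washed and analysed by FACS (564–606nm, ≥10,000 events). A fall in fluorescence indicates a rise in lysosomal pH. Triplicates, reported as % control.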

[8] = tested on: MCF7; assay: Induction of apoptosis in human MCF7 cells at 5 uM after 24 hrs; type: functional, cell-based; conditions: MCF7, 24 h
[9] = target: T1, Acid ceramidase (Homo sapiens); assay: Inhibition of acid ceramidase in human MCF7 cells at 10 uM after 2 hrs by scintillation counting; type: cell-based
How it was run: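 MCF7 cells were treated with 10μM compound for 2 h, scraped and lysed in acidic buffer. Acid ceramidase activity in the lysate was assayed with [3H]C16-ceramide at pH about 4.2, 37°C for 1 h, counting released [3H]palmitic acid. Duplicates, reported as % control.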

[10] = tested on: MCF7; assay: Increase in endogenous C18-ceramide level in human MCF7 cells at 10 uM after 2 hrs by LC/MS analysis relative to control; type: functional; how it was run: as §1
[11] = tested on: MCF7; assay: Increase in endogenous sphingosine level in human MCF7 cells at 10 uM after 2 hrs by LC/MS analysis relative to control; type: functional; how it was run: as §1
[12] = tested on: MCF7; assay: Increase in endogenous C24:1-ceramide level in human MCF7 cells at 10 uM after 2 hrs by LC/MS analysis relative to control; type: functional; how it was run: as §1
[13] = tested on: MCF7; assay: Increase in endogenous C24-ceramide level in human MCF7 cells at 10 uM after 2 hrs by LC/MS analysis relative to control; type: functional; how it was run: as §1
[14] = tested on: MCF7; assay: Induction of lysosomal destabilization in human MCF7 cells assessed as reduction in stability at 10 uM after 5 hrs by FACS; type: functional, cell-based; how it was run: as §3
[15] = tested on: MCF7; assay: Cytotoxicity against human MCF7 cells after 72 hrs by MTT assay; type: functional, cell-based; conditions: MCF7, 72 h; how it was run: as §2
[16] = tested on: MCF7; assay: Induction of apoptosis in human MCF7 cells assessed as increase in caspase 3/7 activity at 10 uM after 24 hrs; type: functional
How it was run: (§4)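 MCF7 cells seeded at 5 × 10^3 per well overnight, then given vehicle or compound at the indicated concentrations. After 8 h and 24 h, caspase 3/7 activity was measured with the Apo-ONE homogeneous kit (fluorescence, ex 485/em 520 nm). Data are mean ±SD.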

[17] = tested on: MCF7; assay: Induction of lysosomal destabilization in human MCF7 cells assessed as reduction in stability at 10 uM after 1 hr by FACS; type: functional; parameters: scale not given: the % may be the effect or the level left; how it was run: as §3
[18] = tested on: MCF7; assay: Induction of apoptosis in human MCF7 cells assessed as increase in caspase 3/7 activity after 24 hrs; type: functional, cell-based; how it was run: as §4

Row | inhibition [6] | pIC50 [8] | inhibition [9] | Activity [9] | SMILES | Activity [1] | Activity [2] | Activity [3] | pIC50 [3] | Activity [4] | Activity [5] | Activity [7] | Activity [10] | Activity [11] | Activity [12] | Activity [13] | Activity [14] | pIC50 [15] | Activity [16] | Activity [17] | Activity [18]
1 |  |  |  |  | O=C(CCCCCCCCCCCn1ccnc1)N[C@H](CO)[C@H](O)c1ccc([N+](=O)[O-])cc1 | 98% | 50% | Dose-dependent effect | 4.83 | 200% | 120% |  |  |  |  |  |  |  |  |  | 
2 | 5% |  |  |  | CCCCCCCCNCCCCCC(=O)N[C@H](CO)[C@H](O)c1ccc([N+](=O)[O-])cc1 | 98% | 50% | Dose-dependent effect | 4.92 | 200% | 120% |  |  |  |  |  |  |  |  |  | 
3 | 5% |  |  |  | O=C(CCCCCCCCCCCN1CCOCC1)N[C@H](CO)[C@H](O)c1ccc([N+](=O)[O-])cc1 | 98% | 50% | Dose-dependent effect | 4.30 | 200% | 120% |  |  |  |  |  |  |  |  |  | 
4 |  |  |  |  | CNCCCCCCCCCCCC(=O)N[C@H](CO)[C@H](O)c1ccc([N+](=O)[O-])cc1 | 98% | 50% | Dose-dependent effect | 4.81 | 200% | 120% |  |  |  |  |  |  |  |  |  | 
5 |  |  |  |  | NCCCCCCCCCCCC(=O)N[C@H](CO)[C@H](O)c1ccc([N+](=O)[O-])cc1 | 98% | 50% | Dose-dependent effect | 5.19 | 200% | 120% |  |  |  |  |  |  |  |  |  | 
6 |  | 5.30 | 35% |  | CCCCCCCCCCCCCCN[C@H](CO)[C@H](O)c1ccc([N+](=O)[O-])cc1.Cl |  | 30% | Dose-dependent effect | 5.37 | 220% | 200% | 90% | 160% |  |  |  |  |  |  |  | 
7 | 90% |  |  | inactive | CCCCCCCCCCCCCC(=O)N[C@H](CO)[C@H](O)c1ccc([N+](=O)[O-])cc1 |  |  | Dose-dependent effect | 4.71 | 135% | 135% | inactive | 135% | 140% | 135% | 135% |  |  |  |  | 
8 | 55% |  | 65% |  | CN(C)CCCCCCCCCCCC(=O)N[C@H](CO)[C@H](O)c1ccc([N+](=O)[O-])cc1 |  | 50% | Dose-dependent effect | 4.99 | 300% | 143% |  |  |  |  |  | inactive | 5.14 | 175% | 10% | Dose-dependent effect

From ChEMBL document CHEMBL1152760, “Synthesis and bioevaluation of omega-N-amino analogs of B13” (Bioorg Med Chem, 2009)
